Experimental data taken from ChEMBL document CHEMBL3994580, “A novel class of α-glucosidase and HMG-CoA reductase inhibitors from Ganoderma leucocontextum and the anti-diabetic properties of ganomycin I in KK-Ay mice” (Eur J Med Chem, 2017).
Activity calls are given as the source filed them.

What was measured:
[1] = biological target: T1, 3-hydroxy-3-methylglutaryl-coenzyme A reductase (Sus scrofa) (UniProt Q1W675); assay: (§1) Inhibition of HMG-CoA reductase in pig liver microsomes using HMG-CoA as substrate preincubated for 5 mins followed by NADPH addition measured after 15 mins by colorimetric method
T1 sequence (whole entry): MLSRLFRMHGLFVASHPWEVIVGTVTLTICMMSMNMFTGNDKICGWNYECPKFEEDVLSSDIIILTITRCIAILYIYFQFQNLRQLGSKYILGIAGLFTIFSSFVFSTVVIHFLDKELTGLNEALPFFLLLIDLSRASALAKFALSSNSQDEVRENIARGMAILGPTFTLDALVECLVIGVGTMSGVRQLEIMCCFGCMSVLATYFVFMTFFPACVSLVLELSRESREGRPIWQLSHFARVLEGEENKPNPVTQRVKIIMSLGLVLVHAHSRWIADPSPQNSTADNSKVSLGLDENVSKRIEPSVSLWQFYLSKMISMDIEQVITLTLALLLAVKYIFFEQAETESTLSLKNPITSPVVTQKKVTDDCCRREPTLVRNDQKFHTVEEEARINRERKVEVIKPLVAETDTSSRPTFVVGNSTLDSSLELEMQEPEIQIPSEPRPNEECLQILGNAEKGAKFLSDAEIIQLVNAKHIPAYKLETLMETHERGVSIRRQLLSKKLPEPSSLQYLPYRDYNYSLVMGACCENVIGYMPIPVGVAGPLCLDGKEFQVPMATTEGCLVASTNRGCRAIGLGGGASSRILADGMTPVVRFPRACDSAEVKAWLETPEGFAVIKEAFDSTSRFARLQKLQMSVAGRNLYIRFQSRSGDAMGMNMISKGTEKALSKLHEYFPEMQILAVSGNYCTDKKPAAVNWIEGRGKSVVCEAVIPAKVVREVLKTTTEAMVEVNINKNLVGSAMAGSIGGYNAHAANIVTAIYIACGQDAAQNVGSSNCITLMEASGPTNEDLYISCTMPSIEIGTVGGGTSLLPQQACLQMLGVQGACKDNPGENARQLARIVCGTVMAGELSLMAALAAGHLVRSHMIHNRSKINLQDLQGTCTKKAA
In short: (§2)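 HMG-CoA reductase activity followed by absorbance at 340 nm. Blank had potassium phosphate buffer instead of enzyme, and control had buffer instead of compound. Percent inhibition calculated from blank-corrected OD.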

[2] = biological target: T2, 3-hydroxy-3-methylglutaryl-coenzyme A reductase (Sus scrofa, UniProt Q1W675); assay: as §1; in short: as §2
T2 sequence (Q1W675 whole entry): T1 sequence (whole entry)

Saccharomyces cerevisiae = assay: Non-competitive inhibition of baker's yeast alpha-glucosidase using varying levels of p-nitrophenyl alpha-D-glucopyranoside as substrate preincubated for 10 mins followed by substrate addition measured for 15 mins by Lineweaver-Burk plot analysis
In short: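 Kinetics with inhibitor at 0.3 to 1 μM against α-glucosidase. pNPG at 2, 4, 6 and 8 μM. Initial velocities measured with and without inhibitor, and inhibition type assigned from Michaelis-Menten and Lineweaver-Burk plots.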

Mus musculus [3] = assay: Acute toxicity in mouse assessed as convulsion up to […], po up to 14 days; type: organism-based; conditions: in vivo, 336 h
Mus musculus [4] = assay: Antidiabetic activity in KK-Ay diabetic mouse model assessed as reduction in HbA1C level at 1 to 5 mg/kg/day administered via oral gavage once daily for 21 days; type: functional, organism-based
Mus musculus [5] = assay: Antidiabetic activity in KK-Ay diabetic mouse model assessed as reduction in serum insulin level at 1 to 5 mg/kg/day administered via oral gavage once daily for 21 days; type: functional, organism-based
In short: (§3)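 Male KK-Ay mice (8 weeks old) on high-fat diet with water ad libitum, dosed by gavage once daily for 21 days (1 or 5 mg/kg test; rosiglitazone 10 mg/kg); female C57BL/6J mice as normal controls. Blood collected at study end. Serum lipids, insulin and glucose measured per cited method. ISI calculated from fasting blood glucose and fasting insulin. Mean ± SEM, n = 7-8.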

Mus musculus [6] = assay: Antidiabetic activity in KK-Ay diabetic mouse model assessed as increase in insulin sensitivity index at 1 to 5 mg/kg/day administered via oral gavage once daily for 21 days; type: functional, organism-based; in short: as §3
Mus musculus [7] = assay: Antidiabetic activity in KK-Ay diabetic mouse model assessed as reduction in blood glucose level at 5 mg/kg/day administered via oral gavage once daily for 21 days measured at 30 to 60 mins post glucose challenge by oral glucose tolerance test; type: functional, organism-based
In short: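 OGTT on day 21 of daily gavage dosing in KK-Ay mice. Blood glucose read at time points including 30 and 60 min, and the AUC was calculated. Mean ± SEM, n = 8.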

Mus musculus [8] = assay: Antidiabetic activity in KK-Ay diabetic mouse model assessed as reduction in blood glucose level at 5 mg/kg/day administered via oral gavage once daily measured on day 19 at 30 to 60 mins post insulin challenge by insulin tolerance test; type: functional, organism-based
In short: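 ITT on day 19 of treatment: after 4 h fasting, insulin 0.6 U·kg-1 given intraperitoneally. Glycaemia was sampled from the tail tip before and at set times after injection, and the AUC was computed. Mean ± SEM, n = 8.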

Mus musculus [9] = assay: Hypolipidemic activity in KK-Ay diabetic mouse model assessed as reduction in serum NEFA level at 1 to 5 mg/kg/day administered via oral gavage once daily for 21 days; type: functional, organism-based; in short: as §3
Mus musculus [10] = assay: Hypolipidemic activity in KK-Ay diabetic mouse model assessed as reduction in serum triglyceride level at 1 to 5 mg/kg/day administered via oral gavage once daily for 21 days; type: functional, organism-based; in short: as §3
Mus musculus [11] = assay: Hypolipidemic activity in KK-Ay diabetic mouse model assessed as reduction in serum LDL-C level at 1 to 5 mg/kg/day administered via oral gavage once daily for 21 days; type: functional, organism-based; in short: as §3
Mus musculus [12] = assay: Hypoglycemic activity in KK-Ay diabetic mouse model assessed as increase in liver hepatic glycogen level at 1 to 5 mg/kg/day administered via oral gavage once daily for 4 weeks; type: functional, organism-based
Mus musculus [13] = assay: Decrease in hepatocyte hypertrophy in KK-Ay diabetic mouse model at 5 mg/kg/day administered via oral gavage once daily for 21 days by haematoxylin and eosin staining based microscopic or morphometric method; type: functional, organism-based
In short: (§4)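 At study end, liver and abdominal white adipose tissue were fixed in 10% formaldehyde PBS (pH 7.4), paraffin-embedded, sectioned and stained with haematoxylin/eosin. Sections were assessed by microscopy or morphometry at 20×.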

Mus musculus [14] = assay: Decrease in lipid droplet accumulation in liver in KK-Ay diabetic mouse model at 5 mg/kg/day administered via oral gavage once daily for 21 days by haematoxylin and eosin staining based microscopic or morphometric method; type: functional, organism-based; in short: as §4
Mus musculus [15] = assay: Acute toxicity in mouse assessed as effect on behavior up to 3 g/kg, po up to 14 days; conditions: in vivo, 336 h
Mus musculus [16] = assay: Acute toxicity in mouse assessed as changes in nature of stool up to 3 g/kg, po up to 14 days; conditions: in vivo, 336 h
Mus musculus [17] = assay: Acute toxicity in mouse assessed as changes in nature of urine up to 3 g/kg, po up to 14 days; conditions: in vivo, 336 h

CC(C)=CCC/C(C)=C/CCC1=C[C@H](c2cc(O)ccc2O)OC1=O
active: inhibition [1] Dose-dependent effect | inhibition (Saccharomyces cerevisiae) | Activity (Mus musculus [4]) | Activity (Mus musculus [5]) | Activity (Mus musculus [6]) | Activity (Mus musculus [7]) | Activity (Mus musculus [8]) | Activity (Mus musculus [9]) | Activity (Mus musculus [10]) | Activity (Mus musculus [11]) | Activity (Mus musculus [12]) | Activity (Mus musculus [13]) | Activity (Mus musculus [14])
Non-Toxic: Activity (Mus musculus [3]) | Activity (Mus musculus [15]) | Activity (Mus musculus [16]) | Activity (Mus musculus [17])
12.3 µM: IC50 [2]
